Assay results reported in ChEMBL document CHEMBL3526063, “Metabolism and pharmacokinetics of JM6 in mice: JM6 is not a prodrug for Ro-61-8048” (Drug Metab Dispos, 2012).
Blank lines part the entries; values can stand above or below the compound they belong to.

Columns and labels:
[1] = Plasma protein binding in human at 10 uM for 6 hrs by LC-MS/MS analysis; format: ADME, cell-free; conditions: read-out: PPB
In short: (§1)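 Equilibrium dialysis: plasma fortified in triplicate (5 and 20 µM rat and mouse; 10 µM human) on donor side, PBS on receiver side; 37°C, 200 rpm, 6 h; both sides by LC-MS/MS.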

[2] = Tmax in C57BL/6N mouse at 0.05 mg/kg, po administered via gavage by LC-MS/MS analysis; format: ADME, organism-based; set-up: dose 0.05 mg/kg, route oral; conditions: in vivo
In short: (§2)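 Male C57BL/6N mice dosed by oral gavage (10 mL/kg) as fine suspensions in 10% hydroxypropyl-β-cyclodextrin in 50 mM phosphate buffer pH 7; dose formulations verified by LC-MS/MS. Plasma analysed by LC-MS/MS; composite non-compartmental parameters from mean concentrations (n=3 per time point), C0 set to zero. %F = dose-normalised po AUCinf over dose-normalised iv AUCinf, only within linear range.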

[3] = Cmax in mouse at 25 mg/kg/day, po; format: ADME, organism-based; set-up: dose 25 mg/kg/day, route oral; conditions: in vivo
[4] = Metabolic stability in mouse liver microsomes assessed as intrinsic clearance at 5 uM after 5 to 40 mins by LC-MS/MS analysis; format: ADME; conditions: read-out: CLH
[5] = AUC(infinity) in C57BL/6N mouse at 5 mg/kg, iv administered as single dose by LC-MS/MS analysis; format: ADME, organism-based; set-up: time infinity, dose 5 mg/kg, route intravenous; conditions: plasma
In short: (§3)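 Single intravenous bolus of 5 mg/kg to male C57BL/6N mice, given as a filtered 1 mg/mL solution in DMSO:PEG400:water 10:50:40 (v/v). Plasma was extracted in acidified acetonitrile with diclofenac as internal standard and analysed by UPLC-MS/MS. Non-compartmental analysis used mean concentrations (n=3 per time point), with C0 back-extrapolated from the first two samples. AUCinf = AUClast + Ct/kel.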

Mus musculus [6] = experiment: Dose normalised Cmax in C57BL/6N mouse treated with JM6 (containing <0.4% Ro-61-8048) at 9.5 mg/kg, po and Ro-61-8048 at 0.05 mg/kg, po drugs administered via gavage by LC-MS/MS analysis; format: ADME, organism-based; conditions: in vivo, in the assay text read “0.5 mg/kg” for “0.05 mg/kg”
In short: (§4)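 Male C57BL/6N mice were dosed by oral gavage at 10 mL/kg with a fine suspension in 10% hydroxypropyl-β-cyclodextrin in 50 mM phosphate buffer, pH 7. Plasma was taken at non-serial time points (n=3 per time point), extracted with 0.1% formic acid in acetonitrile containing diclofenac as internal standard, and quantified by UPLC-MS/MS. Composite non-compartmental parameters came from mean concentrations; AUClast by linear trapezoid, kel from at least three terminal points.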

[7] = Plasma protein binding in mouse at 5 and 20 uM for 6 hrs by LC-MS/MS analysis; format: ADME, cell-free; conditions: read-out: PPB; in short: as §1
Mus musculus [8] = experiment: Dose normalised AUC in C57BL/6N mouse at 5 mg/kg, iv administered as single dose by LC-MS/MS analysis; format: ADME, organism-based; set-up: dose 5 mg/kg, route intravenous; conditions: in vivo; in short: as §3
[9] = Half life in C57BL/6N mouse at 0.05 mg/kg, po administered via gavage by LC-MS/MS analysis; format: ADME, organism-based; set-up: dose 0.05 mg/kg, route oral; conditions: in vivo; in short: as §4
[10] = molecular target: T1, Kynurenine 3-monooxygenase (Homo sapiens, UniProt O15229); experiment: Inhibition of human KMO assessed as 3-hydroxykynurenine formation preincubated for 5 mins using 100 uM kynurenine as substrate by LC-MS/MS analysis in presence of 3 mg/ml plasma protein
T1 sequence (O15229 whole entry): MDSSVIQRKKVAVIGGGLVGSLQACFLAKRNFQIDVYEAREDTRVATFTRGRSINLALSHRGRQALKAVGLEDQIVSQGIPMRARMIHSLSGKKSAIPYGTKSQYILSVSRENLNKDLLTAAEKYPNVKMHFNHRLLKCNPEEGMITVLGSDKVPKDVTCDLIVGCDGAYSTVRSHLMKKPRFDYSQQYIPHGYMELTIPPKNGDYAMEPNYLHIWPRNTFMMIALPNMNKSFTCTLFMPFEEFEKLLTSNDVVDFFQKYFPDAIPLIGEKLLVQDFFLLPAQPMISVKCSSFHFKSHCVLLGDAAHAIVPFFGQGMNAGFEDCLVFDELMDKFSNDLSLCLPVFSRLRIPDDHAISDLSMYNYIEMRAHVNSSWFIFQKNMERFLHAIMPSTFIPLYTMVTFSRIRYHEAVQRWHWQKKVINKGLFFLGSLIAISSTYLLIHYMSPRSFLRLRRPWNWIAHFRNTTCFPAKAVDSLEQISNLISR
In short: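 Liver mitochondrial KMO (mouse C57 BL/6J or human), 0.3 mg protein/mL in 100 mM potassium phosphate pH 7.4, 200 µM NADPH, NADPH-regenerating system, plus 3 mg/mL plasma protein. Compound pre-incubated 5 min at 25°C; 100 µM kynurenine started reaction for 40 min (mouse) or 60 min (human); TCA stop; 3-hydroxykynurenine by LC-MS/MS. IC50 from 8-point 3-fold series, triplicates, n≥2.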

[11] = Cmax in C57BL/6N mouse at 0.05 mg/kg, po administered via gavage by LC-MS/MS analysis; format: ADME, organism-based; set-up: dose 0.05 mg/kg, route oral; conditions: in vivo; in short: as §4
[12] = Volume of distribution at steady state in C57BL/6N mouse at 5 mg/kg, iv administered as single dose by LC-MS/MS analysis; format: ADME, organism-based; set-up: dose 5 mg/kg, route intravenous; conditions: in vivo, read-out: Vdss
In short: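 Male C57BL/6N mice given 5 mg/kg iv bolus as 1 mg/mL filtered solution in DMSO:PEG400:water 10:50:40. Plasma extracted with acidified acetonitrile (diclofenac IS), analysed by LC-MS/MS. Composite non-compartmental parameters from mean concentrations (n=3 per time point); C0 back-extrapolated from first two points; kel from at least last three concentrations.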

[13] = Plasma protein binding in rat at 5 and 20 uM for 6 hrs by LC-MS/MS analysis; format: ADME, cell-free; conditions: read-out: PPB; in short: as §1
Mus musculus [14] = experiment: Dose normalised Cmax in C57BL/6N mouse at 0.05 mg/kg, po administered via gavage by LC-MS/MS analysis; format: ADME, organism-based; set-up: dose 0.05 mg/kg, route oral; conditions: in vivo; in short: as §4
[15] = Cmax in mouse at 10 mg/kg, po; format: ADME, organism-based; set-up: dose 10 mg/kg, route oral; conditions: in vivo
[16] = molecular target: T1, Kynurenine 3-monooxygenase; experiment: Inhibition of KMO (unknown origin)
[17] = Half life in C57BL/6N mouse at 5 mg/kg, iv administered as single dose containing <0.4% Ro-61-8048 by LC-MS/MS analysis; format: ADME, organism-based; set-up: dose 5 mg/kg, route intravenous; conditions: in vivo; in short: as §3
Mus musculus [18] = experiment: Cmax in C57BL/6N mouse at 10 mg/kg, po administered via gavage containing <0.4% Ro-61-8048 by LC-MS/MS analysis; format: ADME, organism-based; set-up: dose 10 mg/kg, route oral; conditions: in vivo; in short: as §4
Liver = experiment: Metabolic stability in mouse liver microsomes assessed as half life at 1 uM after 5 to 40 mins by LC-MS/MS analysis
Mus musculus [19] = experiment: Dose normalised AUC in C57BL/6N mouse at 10 mg/kg, po administered via gavage containing <0.4% Ro-61-8048 by LC-MS/MS analysis; format: ADME, organism-based; set-up: dose 10 mg/kg, route oral; conditions: in vivo; in short: as §4
Mus musculus [20] = experiment: Tmax in C57BL/6N mouse at 10 mg/kg, po administered via gavage containing <0.4% Ro-61-8048 by LC-MS/MS analysis; format: ADME, organism-based; set-up: dose 10 mg/kg, route oral; conditions: in vivo; in short: as §2
[21] = Oral bioavailability in C57BL/6N mouse treated with JM6 (containing <0.4% Ro-61-8048) at 9 mg/kg and Ro-61-8048 at 1 mg/kg drugs administered via gavage by LC-MS/MS analysis; format: ADME, organism-based; conditions: in vivo; in short: as §2
Mus musculus [22] = experiment: Dose normalised AUC in C57BL/6N mouse at 5 mg/kg, iv administered as single dose containing <0.4% Ro-61-8048 by LC-MS/MS analysis; format: ADME, organism-based; set-up: dose 5 mg/kg, route intravenous; conditions: in vivo; in short: as §3
[23] = Half life in simulated gastric fluid of pH 1.2 at 10 uM after 2 and 4 hrs by LC-UV analysis; format: ADME
In short: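 Compound at 10 µM was shaken at about 25 °C in simulated gastric fluid (2 g/L NaCl, 3.2 g/L pepsin, 0.7% HCl, pH 1.2) and in pepsin-free gastric buffer. Aliquots were taken at 0, 2 and 4 h, diluted into DMSO, and analysed immediately by LC-UV at 254 nm.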

[24] = Cmax in mouse at 25 mg/kg, po; format: ADME, organism-based; set-up: dose 25 mg/kg, route oral; conditions: in vivo
Mus musculus [25] = experiment: AUC(infinity) in C57BL/6N mouse at 10 mg/kg, po administered via gavage containing <0.4% Ro-61-8048 by LC-MS/MS analysis; format: ADME, organism-based, Plasma; set-up: time infinity, dose 10 mg/kg, route oral; conditions: in vivo; in short: as §4

fraction unbound at 6 h, 10 µM [1]: < 0.01
Tmax [2]: 30 min
Cmax [3]: 280 nM
microsomal CLint at 5 µM [4]: < 29 µL/min/mg
AUC(0-inf) [5]: 550 µM·h
Cmax/dose (Mus musculus [6]): 18000 nM
fraction unbound at 6 h [7]: < 0.01
AUC/dose (Mus musculus [8]): 130000 nM·kg·h/mg
half-life [9]: 312 min
IC50 [10]: > 30 µM
Cmax [11]: 550 nM
Vd [12]: 0.15 L/kg
fraction unbound at 6 h [13]: < 0.01
Cmax/dose (Mus musculus [14]): 11000 nM
SMILES: COc1ccc(S(=O)(=O)Nc2nc(-c3cccc([N+](=O)[O-])c3)cs2)cc1OC

Cmax [15]: 1100 nM
IC50 [16]: 4 µM
half-life [17]: 43.2 min
Cmax (Mus musculus [18]): 100 nM
t1/2 (Liver): 12 min
AUC/dose (Mus musculus [19]): 110 nM·kg·h/mg
Tmax (Mus musculus [20]): 30 min
bioavailability [21]: 7.8%
AUC/dose (Mus musculus [22]): 1000 nM·kg·h/mg
half-life at 10 µM [23]: > 1080 min
Cmax/dose (Mus musculus [6]): 150 nM
Cmax [24]: 3400 nM
AUC (Mus musculus [25]): 1.1 µM·h
SMILES: COc1ccc(S(=O)(=O)Nc2nc(-c3cccc([N+](=O)[O-])c3)c(CN3CCCCC3)s2)cc1OC
